# From ChEMBL document CHEMBL1157638, “Fluorescent epigenetic small molecule induces expression of the tumor suppressor ras-association domain family 1A and inhibits human prostate xenograft” (J Med Chem, 2010)
# What was measured:
# Type in all cases: functional
# MCF7 = experiment: Growth inhibition of human MCF7 cells assessed as cell growth at 10 nM relative to untreated control; conditions: read-out: Activity
# MOLT-4 [1] = experiment: Growth inhibition of human MOLT4 cells assessed as cell growth at 100 nM relative to untreated control; conditions: read-out: Activity
# SR = experiment: Growth inhibition of human SR cells assessed as cell growth at 100 nM relative to untreated control; conditions: read-out: Activity
# HCC 2998 [2] = experiment: Growth inhibition of human HCC2998 cells assessed as cell growth at 100 nM relative to untreated control; conditions: read-out: Activity
# Method in brief: (§1)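 Run externally at the National Cancer Institute as a 59-cell-line panel screen, with concentrations up to 100 μM. Growth was scored relative to control, where negative growth or total cell kill was possible. Data are in the Supporting Information.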
# U-251 [3] = experiment: Growth inhibition of human U251 cells assessed as cell growth at 100 nM relative to untreated control; conditions: read-out: Activity
# OVCAR-3 [4] = experiment: Growth inhibition of human OVCAR-3 cells assessed as cell growth at 100 nM relative to untreated control; conditions: read-out: Activity
# A498 = experiment: Growth inhibition of human A498 cells assessed as cell growth at 100 nM relative to untreated control; conditions: read-out: Activity
# DU-145 = experiment: Growth inhibition of human DU145 cells assessed as cell growth at 100 nM relative to untreated control; conditions: read-out: Activity; method in brief: as §1
# CCRF-CEM = experiment: Growth inhibition of human CCRF-CEM cells assessed as cell growth at 1 uM relative to untreated control; conditions: read-out: Activity
# MOLT-4 [5] = experiment: Growth inhibition of human MOLT4 cells assessed as cell growth at 1 uM relative to untreated control; conditions: read-out: Activity
# NCI-H322M = experiment: Growth inhibition of human NCI-H322M cells assessed as cell growth at 1 uM relative to untreated control; conditions: read-out: Activity
# COLO 205 [6] = experiment: Growth inhibition of human COLO205 cells assessed as cell growth at 1 uM relative to untreated control; conditions: read-out: Activity
# HCC 2998 [7] = experiment: Growth inhibition of human HCC2998 cells assessed as cell growth at 1 uM relative to untreated control; conditions: read-out: Activity; method in brief: as §1
# KM12 = experiment: Growth inhibition of human KM12 cells assessed as cell growth at 1 uM relative to untreated control; conditions: read-out: Activity
# U-251 [8] = experiment: Growth inhibition of human U251 cells assessed as cell growth at 1 nM relative to untreated control; conditions: read-out: Activity
# MDA-MB-435 = experiment: Growth inhibition of human MDA-MB-435 cells assessed as cell growth at 1 nM relative to untreated control; conditions: read-out: Activity
# SK-MEL-5 [9] = experiment: Growth inhibition of human SK-MEL-5 cells assessed as cell growth at 1 nM relative to untreated control; conditions: read-out: Activity
# OVCAR-3 [10] = experiment: Growth inhibition of human OVCAR-3 cells assessed as cell growth at 1 uM relative to untreated control; conditions: read-out: Activity
# OVCAR-4 = experiment: Growth inhibition of human OVCAR4 cells assessed as cell growth at 1 nM relative to untreated control; conditions: read-out: Activity
# ACHN = experiment: Growth inhibition of human ACHN cells assessed as cell growth at 1 nM relative to untreated control; conditions: read-out: Activity
# RXF 393 [11] = experiment: Growth inhibition of human RXF393 cells assessed as cell growth at 1 nM relative to untreated control; conditions: read-out: Activity
# HOP-92 [12] = experiment: Growth inhibition of human HOP92 cells assessed as cell growth at 10 nM relative to untreated control; conditions: read-out: Activity; method in brief: as §1
# NCI-H23 = experiment: Growth inhibition of human NCI-H23 cells assessed as cell growth at 10 nM relative to untreated control; conditions: read-out: Activity
# SN12C = experiment: Growth inhibition of human SN12C cells assessed as cell growth at 1 uM relative to untreated control; conditions: read-out: Activity
# PC-3 [13] = experiment: Growth inhibition of human PC3 cells assessed as cell growth at 1 uM relative to untreated control; conditions: read-out: Activity
# MOLT-4 [14] = experiment: Growth inhibition of human MOLT4 cells assessed as cell growth at 10 uM relative to untreated control; conditions: read-out: Activity
# A549 = experiment: Growth inhibition of human A549 cells assessed as cell growth at 10 uM relative to untreated control; conditions: read-out: Activity
# HOP-62 = experiment: Growth inhibition of human HOP62 cells assessed as cell growth at 10 uM relative to untreated control; conditions: read-out: Activity; method in brief: as §1
# HCC 2998 [15] = experiment: Growth inhibition of human HCC2998 cells assessed as cell growth at 10 uM relative to untreated control; conditions: read-out: Activity; method in brief: as §1
# SW-620 [16] = experiment: Growth inhibition of human SW620 cells assessed as cell growth at 10 uM relative to untreated control; conditions: read-out: Activity
# U-251 [17] = experiment: Growth inhibition of human U251 cells assessed as cell growth at 10 uM relative to untreated control; conditions: read-out: Activity
# LOX IMVI [18] = experiment: Growth inhibition of human LOXIMVI cells assessed as cell growth at 10 uM relative to untreated control; conditions: read-out: Activity
# SK-MEL-5 [19] = experiment: Growth inhibition of human SK-MEL-5 cells assessed as cell growth at 10 uM relative to untreated control; conditions: read-out: Activity
# IGROV-1 [20] = experiment: Growth inhibition of human IGROV1 cells assessed as cell growth at 10 uM relative to untreated control; conditions: read-out: Activity
# PC-3 [21] = experiment: Growth inhibition of human PC3 cells assessed as cell growth at 10 uM relative to untreated control; conditions: read-out: Activity
# HOP-92 [22] = experiment: Growth inhibition of human HOP92 cells; method in brief: as §1
# COLO 205 [23] = experiment: Growth inhibition of human COLO205 cells
# SK-MEL-5 [24] = experiment: Growth inhibition of human SK-MEL-5 cells
# IGROV-1 [25] = experiment: Growth inhibition of human IGROV1 cells
# NCI/ADR-RES = experiment: Growth inhibition of human NCI/ADR-RES cells
# RXF 393 [26] = experiment: Growth inhibition of human RXF393 cells
# PC-3 [27] = experiment: Growth inhibition of human PC3 cells
# BT-549 = experiment: Growth inhibition of human BT549 cells
# SW-620 [28] = experiment: Growth inhibition of human SW620 cells assessed as cell growth at 10 nM relative to untreated control; conditions: read-out: Activity
# SF-268 = experiment: Growth inhibition of human SF268 cells assessed as cell growth at 10 nM relative to untreated control; conditions: read-out: Activity
# SNB-75 = experiment: Growth inhibition of human SNB75 cells assessed as cell growth at 10 nM relative to untreated control; conditions: read-out: Activity
# LOX IMVI [29] = experiment: Growth inhibition of human LOXIMVI cells assessed as cell growth at 10 nM relative to untreated control; conditions: read-out: Activity
# SK-OV-3 = experiment: Growth inhibition of human SKOV3 cells assessed as cell growth at 10 nM relative to untreated control; conditions: read-out: Activity
# RXF 393 [30] = experiment: Growth inhibition of human RXF393 cells assessed as cell growth at 10 nM relative to untreated control; conditions: read-out: Activity
# [31] = read-out: LC50 (the source's name)
compound,measurement,setting,value
COc1ccc2c(c1)[nH]c1c(C)c(OS(=O)(=O)c3cccc4c(N(C)C)cccc34)ccc12,growth at 0.01 µM,MCF7,86%
same,growth at 0.1 µM,MOLT-4 [1],99%
same,growth at 0.1 µM,SR,95%
same,growth at 0.1 µM,HCC 2998 [2],78%
same,growth at 0.1 µM,U-251 [3],92%
same,growth at 0.1 µM,OVCAR-3 [4],97%
same,growth at 0.1 µM,A498,59%
same,growth at 0.1 µM,DU-145,103%
same,growth at 1 µM,CCRF-CEM,1%
same,growth at 1 µM,MOLT-4 [5],20%
same,growth at 1 µM,NCI-H322M,52%
same,growth at 1 µM,COLO 205 [6],23%
same,growth at 1 µM,HCC 2998 [7],52%
same,growth at 1 µM,KM12,21%
same,growth at 0.001 µM,U-251 [8],100%
same,growth at 0.001 µM,MDA-MB-435,100%
same,growth at 0.001 µM,SK-MEL-5 [9],100%
same,growth at 1 µM,OVCAR-3 [10],-35%
same,growth at 0.001 µM,OVCAR-4,94%
same,growth at 0.001 µM,ACHN,100%
same,growth at 0.001 µM,RXF 393 [11],103%
same,growth at 0.01 µM,HOP-92 [12],96%
same,growth at 0.01 µM,NCI-H23,91%
same,growth at 1 µM,SN12C,51%
same,growth at 1 µM,PC-3 [13],18%
same,growth at 10 µM,MOLT-4 [14],7%
same,growth at 10 µM,A549,12%
same,growth at 10 µM,HOP-62,35%
same,growth at 10 µM,HCC 2998 [15],-5%
same,growth at 10 µM,SW-620 [16],9%
same,growth at 10 µM,U-251 [17],14%
same,growth at 10 µM,LOX IMVI [18],14%
same,growth at 10 µM,SK-MEL-5 [19],-28%
same,growth at 10 µM,IGROV-1 [20],39%
same,growth at 10 µM,PC-3 [21],7%
same,GI50,HOP-92 [22],9.51 µM
same,TGI,HOP-92 [22],94.8 µM
same,CC50,HOP-92 [22]; [31],> 100 µM
same,GI50,COLO 205 [23],4.24 µM
same,TGI,COLO 205 [23],> 100 µM
same,CC50,COLO 205 [23]; [31],> 100 µM
same,GI50,SK-MEL-5 [24],2.73 µM
same,TGI,SK-MEL-5 [24],9.34 µM
same,CC50,SK-MEL-5 [24]; [31],> 100 µM
same,GI50,IGROV-1 [25],27.6 µM
same,TGI,IGROV-1 [25],> 100 µM
same,CC50,IGROV-1 [25]; [31],> 100 µM
same,GI50,NCI/ADR-RES,4.63 µM
same,TGI,NCI/ADR-RES,> 100 µM
same,CC50,NCI/ADR-RES; [31],> 100 µM
same,GI50,RXF 393 [26],2.44 µM
same,TGI,RXF 393 [26],5.95 µM
same,CC50,RXF 393 [26]; [31],> 100 µM
same,GI50,PC-3 [27],39.3 µM
same,TGI,PC-3 [27],> 100 µM
same,CC50,PC-3 [27]; [31],> 100 µM
same,GI50,BT-549,5.08 µM
same,TGI,BT-549,> 100 µM
same,CC50,BT-549; [31],> 100 µM
same,growth at 0.01 µM,SW-620 [28],104%
same,growth at 0.01 µM,SF-268,111%
same,growth at 0.01 µM,SNB-75,118%
same,growth at 0.01 µM,LOX IMVI [29],92%
same,growth at 0.01 µM,SK-OV-3,95%
same,growth at 0.01 µM,RXF 393 [30],107%
